Experiments:
Format in all cases: functional
ACHN = experiment: Cytotoxicity against human ACHN cells assessed as cell growth at 10 uM after 48 hrs by SRB assay; conditions: read-out: Activity
Procedure, shortened: (§1)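 NCI-60 single-dose screen. Cell lines grown in RPMI 1640 with 5% FBS and 2 mM L-glutamine, plated at 5000–40,000 cells/well according to doubling time, then preincubated 24 h at 37 °C in 5% CO2. Compounds dissolved in DMSO, tested at 10^-5 M for 48 h. Adherent cells fixed with cold TCA (10% final) and stained with 0.4% SRB in 1% acetic acid. Growth expressed as percent of untreated control.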

UACC-62 = experiment: Cytotoxicity against human UACC62 cells assessed as cell growth at 10 uM after 48 hrs by SRB assay; conditions: UACC-62, 48 h, read-out: Activity
Procedure, shortened: (§2)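 NCI-60 single-dose screen at 10^-5 M. Adherent lines are grown in RPMI 1640 with 5% FBS and 2 mM L-glutamine, seeded at 5000–40,000 cells/well by doubling time, and preincubated 24 h at 37 °C in 5% CO2. Drug is added from DMSO stock diluted in medium, then 48 h. Cells are fixed in cold TCA (final 10%) for 60 min and stained with 0.4% SRB in 1% acetic acid. Growth is expressed as % of untreated control using time-zero plates.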

SW-620 = experiment: Cytotoxicity against human SW620 cells assessed as cell growth at 10 uM after 48 hrs by SRB assay; conditions: SW-620, 48 h, read-out: Activity; procedure, shortened: as §2
HCT-116 = experiment: Cytotoxicity against human HCT116 cells assessed as cell growth at 10 uM after 48 hrs by SRB assay; conditions: HCT-116, 48 h, read-out: Activity; procedure, shortened: as §1
HL-60(TB) = experiment: Cytotoxicity against human HL-60(TB) cells assessed as cell growth at 10 uM after 48 hrs by SRB assay; conditions: HL-60, 48 h, read-out: Activity
Procedure, shortened: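 NCI-60 single-dose screen: cells grown in RPMI 1640 with 5% FBS and 2 mM L-glutamine, plated at 5000–40,000 cells/well, preincubated 24 h at 37 °C, 5% CO2. Compound dissolved in DMSO, tested at 10^-5 M for 48 h. Cells TCA-fixed, sulforhodamine B stained. Growth expressed as percent of untreated control, referenced to time-zero plates.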

NCI-H460 = experiment: Cytotoxicity against human NCI-H460 cells assessed as cell growth at 10 uM after 48 hrs by SRB assay; conditions: NCI-H460, 48 h, read-out: Activity; procedure, shortened: as §1
MDA-MB-435 = experiment: Cytotoxicity against human MDA-MB-435 cells assessed as cell growth at 10 uM after 48 hrs by SRB assay; conditions: MDA-MB-435, 48 h, read-out: Activity; procedure, shortened: as §1
SN12C = experiment: Cytotoxicity against human SN12C cells assessed as cell growth at 10 uM after 48 hrs by SRB assay; conditions: read-out: Activity; procedure, shortened: as §1
PC-3 = experiment: Cytotoxicity against human PC3 cells assessed as cell growth at 10 uM after 48 hrs by SRB assay; conditions: PC-3, 48 h, read-out: Activity; procedure, shortened: as §1
BT-549 = experiment: Cytotoxicity against human BT549 cells assessed as cell growth at 10 uM after 48 hrs by SRB assay; conditions: BT-549, 48 h, read-out: Activity; procedure, shortened: as §1
SF-268 = experiment: Cytotoxicity against human SF268 cells assessed as cell growth at 10 uM after 48 hrs by SRB assay; conditions: SF-268, 48 h, read-out: Activity; procedure, shortened: as §1
NCI-H226 = experiment: Cytotoxicity against human NCI-H226 cells assessed as cell growth at 10 uM after 48 hrs by SRB assay; conditions: NCI-H226, 48 h, read-out: Activity; procedure, shortened: as §1
MDA-MB-231 = experiment: Cytotoxicity against human MDA-MB-231 cells assessed as cell growth at 10 uM after 48 hrs by SRB assay; conditions: MDA-MB-231, 48 h, read-out: Activity; procedure, shortened: as §1
SNB-19 = experiment: Cytotoxicity against human SNB19 cells assessed as cell growth at 10 uM after 48 hrs by SRB assay; conditions: SNB-19, 48 h, read-out: Activity; procedure, shortened: as §1
COLO 205 = experiment: Cytotoxicity against human COLO205 cells assessed as cell growth at 10 uM after 48 hrs by SRB assay; conditions: COLO 205, 48 h, read-out: Activity; procedure, shortened: as §1
NCI-H322M = experiment: Cytotoxicity against human NCI-H322M cells assessed as cell growth at 10 uM after 48 hrs by SRB assay; conditions: read-out: Activity; procedure, shortened: as §1
HOP-92 = experiment: Cytotoxicity against human HOP92 cells assessed as cell growth at 10 uM after 48 hrs by SRB assay; conditions: HOP-92, 48 h, read-out: Activity; procedure, shortened: as §1
MCF7 = experiment: Cytotoxicity against human MCF7 cells assessed as cell growth at 10 uM after 48 hrs by SRB assay; conditions: MCF7, 48 h, read-out: Activity; procedure, shortened: as §1
HT-29 = experiment: Cytotoxicity against human HT-29 cells assessed as cell growth at 10 uM after 48 hrs by SRB assay; conditions: HT-29, 48 h, read-out: Activity; procedure, shortened: as §1
SK-OV-3 = experiment: Cytotoxicity against human SKOV3 cells assessed as cell growth at 10 uM after 48 hrs by SRB assay; conditions: SK-OV-3, 48 h, read-out: Activity; procedure, shortened: as §1
A549 = experiment: Cytotoxicity against human A549 cells assessed as cell growth at 10 uM after 48 hrs by SRB assay; conditions: A549, 48 h, read-out: Activity; procedure, shortened: as §1
SK-MEL-2 = experiment: Cytotoxicity against human SK-MEL-2 cells assessed as cell growth at 10 uM after 48 hrs by SRB assay; conditions: SK-MEL-2, 48 h, read-out: Activity; procedure, shortened: as §1
T47D = experiment: Cytotoxicity against human T47D cells assessed as cell growth at 10 uM after 48 hrs by SRB assay; conditions: read-out: Activity; procedure, shortened: as §2
CCRF-CEM = experiment: Cytotoxicity against human CCRF-CEM cells assessed as cell growth at 10 uM after 48 hrs by SRB assay; conditions: read-out: Activity; procedure, shortened: as §1
NCI-H23 = experiment: Cytotoxicity against human NCI-H23 cells assessed as cell growth at 10 uM after 48 hrs by SRB assay; conditions: NCI-H23, 48 h, read-out: Activity; procedure, shortened: as §1
SK-MEL-5 = experiment: Cytotoxicity against human SK-MEL-5 cells assessed as cell growth at 10 uM after 48 hrs by SRB assay; conditions: SK-MEL-5, 48 h, read-out: Activity; procedure, shortened: as §1
NCI-H522 = experiment: Cytotoxicity against human NCI-H522 cells assessed as cell growth at 10 uM after 48 hrs by SRB assay; conditions: NCI-H522, 48 h, read-out: Activity; procedure, shortened: as §1
[1] = Cytotoxicity against human OVCAR5 cells assessed as cell growth at 10 uM after 48 hrs by SRB assay; conditions: OVCAR-5, 48 h, read-out: Activity; procedure, shortened: as §1
MDA-MB-468 = experiment: Cytotoxicity against human MDA-MB-468 cells assessed as cell growth at 10 uM after 48 hrs by SRB assay; conditions: MDA-MB-468, 48 h, read-out: Activity; procedure, shortened: as §1
HOP-62 = experiment: Cytotoxicity against human HOP62 cells assessed as cell growth at 10 uM after 48 hrs by SRB assay; conditions: HOP-62, 48 h, read-out: Activity; procedure, shortened: as §1

SMILES	growth at 10 µM (ACHN) [%]	growth at 10 µM (UACC-62) [%]	growth at 10 µM (SW-620) [%]	growth at 10 µM (HCT-116) [%]	growth at 10 µM (HL-60(TB)) [%]	growth at 10 µM (NCI-H460) [%]	growth at 10 µM (MDA-MB-435) [%]	growth at 10 µM (SN12C) [%]	growth at 10 µM (PC-3) [%]	growth at 10 µM (BT-549) [%]	growth at 10 µM (SF-268) [%]	growth at 10 µM (NCI-H226) [%]	growth at 10 µM (MDA-MB-231) [%]	growth at 10 µM (SNB-19) [%]	growth at 10 µM (COLO 205) [%]	growth at 10 µM (NCI-H322M) [%]	growth at 10 µM (HOP-92) [%]	growth at 10 µM (MCF7) [%]	growth at 10 µM (HT-29) [%]	growth at 10 µM (SK-OV-3) [%]	further results
Cc1cc(C)n(-c2cn3c(-c4ccccc4)csc3n2)n1	83.8	89.4	102	101	105	104	96.9	96.5	88.7	95.3	98.4	88.3	86.3	96.5	106	91.1	86	88.7	97.6	89.9	growth at 10 µM (A549): 99%; growth at 10 µM (SK-MEL-2): 97.6%; growth at 10 µM (T47D): 87.2%; growth at 10 µM (CCRF-CEM): 95.4%; growth at 10 µM (NCI-H23): 95.4%; growth at 10 µM (SK-MEL-5): 94.2%; growth at 10 µM (NCI-H522): 88.4%; growth at 10 µM [1]: 95.4%; growth at 10 µM (MDA-MB-468): 102%; growth at 10 µM (HOP-62): 91.4%
Cc1cc(C)n(-c2cn3c(-c4ccc(Cl)cc4)csc3n2)n1	91	86.9	100	89.8	90.2	101	94.5	89	79.1	113	102	81.5	86.4	92.8	100	91	74.7	85.1	87	93.4	growth at 10 µM (A549): 85.8%; growth at 10 µM (SK-MEL-2): 113%; growth at 10 µM (T47D): 80.7%; growth at 10 µM (CCRF-CEM): 87.8%; growth at 10 µM (NCI-H23): 91%; growth at 10 µM (SK-MEL-5): 85.5%; growth at 10 µM (NCI-H522): 75.3%; growth at 10 µM [1]: 109%; growth at 10 µM (MDA-MB-468): 88.5%; growth at 10 µM (HOP-62): 97.1%
Cc1ccc(-c2csc3nc(-n4nc(C)cc4C)cn23)cc1	90.7	90.5	106	97	106	102	94.6	98.1	84.7	125	112	94.8	88.8	100	106	96.4	78	89.7	104	101	growth at 10 µM (A549): 98.6%; growth at 10 µM (SK-MEL-2): 125%; growth at 10 µM (T47D): 98.2%; growth at 10 µM (CCRF-CEM): 96%; growth at 10 µM (NCI-H23): 93.3%; growth at 10 µM (SK-MEL-5): 98.9%; growth at 10 µM (NCI-H522): 91.8%; growth at 10 µM [1]: 113%; growth at 10 µM (MDA-MB-468): 112%; growth at 10 µM (HOP-62): 104%
CC1=NN(c2cn3c(-c4ccc(C)cc4)csc3n2)C(=O)C1	96.9	74.1	105	94.4	110	105	83.6	96.4	75.3	111	111	89.7	79	100	106	105	65.5	91.8	118	95.5	growth at 10 µM (A549): 98.3%; growth at 10 µM (SK-MEL-2): 114%; growth at 10 µM (T47D): 80.6%; growth at 10 µM (CCRF-CEM): 94%; growth at 10 µM (NCI-H23): 95.5%; growth at 10 µM (SK-MEL-5): 90%; growth at 10 µM (NCI-H522): 88.9%; growth at 10 µM [1]: 124%; growth at 10 µM (MDA-MB-468): 102%; growth at 10 µM (HOP-62): 99.2%

— ChEMBL document CHEMBL3120060, “Synthesis, in vitro anticancer evaluation and in silico studies of novel imidazo[2,1-b]thiazole derivatives bearing pyrazole moieties” (2014)
